This is an account of results in ChEMBL document CHEMBL2046277, “Design, synthesis and biological evaluation of β-carboline derivatives as novel inhibitors targeting B-Raf kinase” (Bioorg Med Chem Lett, 2012).

SMILES strings stand for the structures.

The assay addresses Serine/threonine-protein kinase B-raf (Homo sapiens, UniProt P15056). Kind of assay: Inhibition of human wild type B-Raf kinase assessed as change in ATP consumption by luciferase-luiferin-coupled chemiluminescent assay. In short, it runs like this:
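Wild-type B-Raf enzyme pre-incubated with compound 30 min at 30 °C, then ATP plus unactivated MEK1 substrate added and reacted 1 h at 30 °C. ADP-Glo reagent 40 min at 27 °C, then kinase detection reagent 30 min at 27 °C, luminescence read. IC50 fitted from inhibition rates; mean of two experiments.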

Chain of Serine/threonine-protein kinase B-raf (P15056 whole entry): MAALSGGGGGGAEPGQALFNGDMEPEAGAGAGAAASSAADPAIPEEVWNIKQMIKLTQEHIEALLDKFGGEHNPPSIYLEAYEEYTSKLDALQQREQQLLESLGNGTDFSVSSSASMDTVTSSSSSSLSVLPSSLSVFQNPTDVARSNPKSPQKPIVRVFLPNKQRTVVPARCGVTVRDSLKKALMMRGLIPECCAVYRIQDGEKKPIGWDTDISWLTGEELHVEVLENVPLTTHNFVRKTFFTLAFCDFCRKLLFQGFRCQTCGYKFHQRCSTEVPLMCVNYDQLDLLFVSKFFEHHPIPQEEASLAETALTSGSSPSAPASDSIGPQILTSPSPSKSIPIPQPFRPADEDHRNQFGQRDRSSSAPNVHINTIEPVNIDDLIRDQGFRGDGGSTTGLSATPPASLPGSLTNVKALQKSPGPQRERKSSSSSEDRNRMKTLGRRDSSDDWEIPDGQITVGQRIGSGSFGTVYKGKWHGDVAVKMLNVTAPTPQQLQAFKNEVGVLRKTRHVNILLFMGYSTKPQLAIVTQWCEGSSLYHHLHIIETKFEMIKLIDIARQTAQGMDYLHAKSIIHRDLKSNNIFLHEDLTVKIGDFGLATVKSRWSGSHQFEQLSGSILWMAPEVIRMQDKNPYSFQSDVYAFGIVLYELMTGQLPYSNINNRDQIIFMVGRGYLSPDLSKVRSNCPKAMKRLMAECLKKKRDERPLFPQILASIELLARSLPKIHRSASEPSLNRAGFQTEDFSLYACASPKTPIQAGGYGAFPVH

As for `CCCNS(=O)(=O)c1ccc2[nH]c3c(C(N)=O)nccc3c2c1`, the IC50 is 28.5 µM.

As to `CCN(CC)CCCNS(=O)(=O)c1ccc2[nH]c3c(C(N)=O)nccc3c2c1`, the IC50 was determined as 2.81 µM.

Turning to `NC(=O)c1nccc2c1[nH]c1ccc(S(=O)(=O)NCCCO)cc12`, the IC50 came to 20.5 µM.

With `CC(O)CNS(=O)(=O)c1ccc2[nH]c3c(C(N)=O)nccc3c2c1` (stereo not drawn), the IC50 was determined as 22 µM.

Take `CN(C)CCCNS(=O)(=O)c1ccc2[nH]c3c(C(N)=O)nccc3c2c1`: the IC50 came to 1.62 µM.

For `COC(CNS(=O)(=O)c1ccc2[nH]c3c(C(N)=O)nccc3c2c1)OC`, the IC50 turned out to be 91.5 µM.

`NC(=O)c1nccc2c1[nH]c1ccc(S(=O)(=O)NCC(O)CO)cc12` (stereo not drawn): the IC50 was 45.1 µM.

Take `NC(=O)c1nccc2c1[nH]c1ccc(S(=O)(=O)NCCO)cc12`: the IC50 amounted to 23.7 µM.

Take `COCCCNS(=O)(=O)c1ccc2[nH]c3c(C(N)=O)nccc3c2c1`: the IC50 is 22.7 µM.

For `NC(=O)c1nccc2c1[nH]c1ccc(S(=O)(=O)NC3CC3)cc12`, the IC50 amounted to 9.07 µM.

Consider `NC(=O)c1nccc2c1[nH]c1ccc(S(=O)(=O)Nc3ccccc3)cc12`, for which the IC50 was 2.74 µM.

As to `Cc1ccc(NS(=O)(=O)c2ccc3[nH]c4c(C(N)=O)nccc4c3c2)cc1`, the IC50 is 20.5 µM.

Consider `NC(=O)c1nccc2c1[nH]c1ccc(S(=O)(=O)Nc3ccc(F)cc3)cc12`, for which the IC50 was determined as 8.89 µM.

On to `NC(=O)c1nccc2c1[nH]c1ccc(S(=O)(=O)Nc3ccccn3)cc12`, for which the IC50 was 3.76 µM.

For `NC(=O)c1nccc2c1[nH]c1ccc(S(=O)(=O)Nc3nccs3)cc12`, the IC50 is 7.48 µM.

On to `NC(=O)c1nccc2c1[nH]c1ccc(S(N)(=O)=O)cc12`, for which the IC50 was 2.12 µM.

Regarding `NS(=O)(=O)c1ccc2[nH]c3cnccc3c2c1`, the IC50 worked out at 2.49 µM.

Consider `CC(=O)NS(=O)(=O)c1ccc2[nH]c3cnccc3c2c1`, for which the IC50 is 59.1 µM.

Broadly, the IC50 is the concentration that gives 50% inhibition.
